Activity calls are given as the source filed them. The calls are words filed in the database; no cut-off is given here.
How the values were obtained:
HL-60 = test: Cytotoxicity against human HL60 cells assessed as reduction in cell viability after 72 hrs by MTT assay; format: functional, cell-based; conditions: HL-60, 72 h
K562 [1] = test: Induction of apoptosis in human K562 cells assessed as total necrotic cells by Annexin V-FITC/propidium iodide staining based flow cytometry (reference value: 0.23%); format: functional
K562 [2] = test: Cell cycle arrest in human K562 cells assessed as total cell levels at S phase at IC50 after 72 hrs by propidium iodide staining based flow cytometry (reference value: 36.49%); format: functional
K562 [3] = test: Induction of apoptosis in human K562 cells assessed as specific necrosis by Annexin V-FITC/propidium iodide staining based flow cytometry; format: functional; parameters: concentration or dose not given beside the values
K562 [4] = test: Induction of apoptosis in human K562 cells assessed as specific apoptosis by Annexin V-FITC/propidium iodide staining based flow cytometry; format: functional; parameters: concentration or dose not given beside the values
K562 [5] = test: Induction of apoptosis in human K562 cells assessed as decrease in Bcl-2 expression level by Western blot analysis; format: functional, cell-based
In short: (§1)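 Western blot of treated K562 cells for Bcl-2, Bax, activated caspase 3 and cleaved PARP (85 kDa fragment). Blots developed by ECL, with band expression quantified by densitometry against an untreated control sample.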

K562 [6] = test: Induction of apoptosis in human K562 cells assessed as increase in caspase 3 expression level by Western blot analysis; format: functional, cell-based; in short: as §1
HeLa = test: Cytotoxicity against human HeLa cells assessed as reduction in cell viability after 72 hrs by MTT assay; format: functional, cell-based
K562 [7] = test: Cell cycle arrest in human K562 cells assessed as accumulation at G2/M phase at IC50 after 72 hrs by propidium iodide staining based flow cytometry (reference value: 19.01%); format: functional
Raji = test: Cytotoxicity against human Raji cells assessed as reduction in cell viability after 72 hrs by MTT assay; format: functional, cell-based
MCF7 = test: Cytotoxicity against human MCF7 cells assessed as reduction in cell viability after 72 hrs by MTT assay; format: functional, cell-based; conditions: MCF7, 72 h
K562 [8] = test: Cell cycle arrest in human K562 cells assessed as total cell levels at G2/M phase at IC50 after 72 hrs by propidium iodide staining based flow cytometry (reference value: 14.31%); format: functional
K562 [9] = test: Induction of apoptosis in human K562 cells assessed as gated late apoptotic cells by Annexin V-FITC/propidium iodide staining based flow cytometry (reference value: 0.88%); format: functional
K562 [10] = test: Induction of apoptosis in human K562 cells assessed as gated necrotic cells by Annexin V-FITC/propidium iodide staining based flow cytometry (reference value: 0.24%); format: functional
MDA-MB-231 = test: Cytotoxicity against human MDA-MB-231 cells assessed as reduction in cell viability after 72 hrs by MTT assay; format: functional, cell-based; conditions: MDA-MB-231, 72 h
K562 [11] = test: Cell cycle arrest in human K562 cells assessed as total cell levels at M4 phase at IC50 after 72 hrs by propidium iodide staining based flow cytometry (reference value: 0.50%); format: functional
MRC5 = test: Cytotoxicity against human MRC5 cells assessed as reduction in cell viability after 72 hrs by MTT assay; format: cell-based; conditions: MRC5, 72 h
Jurkat = test: Cytotoxicity against human Jurkat cells assessed as reduction in cell viability after 72 hrs by MTT assay; format: functional, cell-based
A549 = test: Cytotoxicity against human A549 cells assessed as reduction in cell viability after 72 hrs by MTT assay; format: functional, cell-based; conditions: A549, 72 h
K562 [12] = test: Cell cycle arrest in human K562 cells assessed as accumulation at sub G1 phase at IC50 after 72 hrs by propidium iodide staining based flow cytometry (reference value: 1.48%); format: functional
K562 [13] = test: Induction of apoptosis in human K562 cells assessed as total late apoptotic cells by Annexin V-FITC/propidium iodide staining based flow cytometry (reference value: 0.77%); format: functional
K562 [14] = test: Cell cycle arrest in human K562 cells assessed as accumulation at S phase at IC50 after 72 hrs by propidium iodide staining based flow cytometry (reference value: 41.03%); format: functional
K562 [15] = test: Induction of apoptosis in human K562 cells assessed as gated early apoptotic cells by Annexin V-FITC/propidium iodide staining based flow cytometry (reference value: 3.18%); format: functional
K562 [16] = test: Cell cycle arrest in human K562 cells assessed as accumulation at G0/G1 phase at IC50 after 72 hrs by propidium iodide staining based flow cytometry (reference value: 38.48%); format: functional
K562 [17] = test: Induction of apoptosis in human K562 cells assessed as increase in cleaved PARP expression level by Western blot analysis; format: functional, cell-based; in short: as §1
K562 [18] = test: Induction of apoptosis in human K562 cells assessed as gated viable cells by Annexin V-FITC/propidium iodide staining based flow cytometry (reference value: 95.78%); format: functional
K562 [19] = test: Induction of apoptosis in human K562 cells assessed as total early apoptotic cells by Annexin V-FITC/propidium iodide staining based flow cytometry (reference value: 3.07%); format: functional
K562 [20] = test: Cell cycle arrest in human K562 cells assessed as total cell levels at G0/G1 phase at IC50 after 72 hrs by propidium iodide staining based flow cytometry (reference value: 39.97%); format: functional
K562 [21] = test: Cytotoxicity against human K562 cells assessed as reduction in cell viability after 72 hrs by MTT assay; format: functional, cell-based; conditions: K562, 72 h
K562 [22] = test: Induction of apoptosis in human K562 cells assessed as total viable cells by Annexin V-FITC/propidium iodide staining based flow cytometry (reference value: 92.45%); format: functional
K562 [23] = test: Induction of apoptosis in human K562 cells assessed as increase in Bax expression level by Western blot analysis; format: functional, cell-based; in short: as §1

| Compound | IC50 (HL-60) | Activity (K562 [1]) | Activity (K562 [2]) | Activity (K562 [3]) | Activity (K562 [4]) | Activity (K562 [5]) | IC50 (HeLa) | Activity (K562 [7]) | IC50 (Raji) | IC50 (MCF7) | Activity (K562 [8]) | Activity (K562 [9]) | Activity (K562 [10]) | IC50 (MDA-MB-231) | Activity (K562 [11]) | IC50 (MRC5) | IC50 (Jurkat) | IC50 (A549) | Activity (K562 [12]) | Activity (K562 [13]) | other results |
| --- | --- | --- | --- | --- | --- | --- | --- | --- | --- | --- | --- | --- | --- | --- | --- | --- | --- | --- | --- | --- | --- |
| O=C1C=C[C@]2(C[C@H](OC(=O)/C=C/c3ccc([N+](=O)[O-])cc3)[C@@H](c3ccccc3)O2)O1 | 2.24 µM | 0.71% | 25.39% | 3.4% | 0.75% | inactive | 2.22 µM | 21.66% | > 100 µM | 8.58 µM | 20.35% | 0.87% | 0.72% | > 100 µM | 1.93% | > 100 µM | 31.2 µM | 45.4 µM | 2.13% | 0.85% | Activity (K562 [6]): inactive; Activity (K562 [14]): 28.04%; Activity (K562 [15]): 3.86%; Activity (K562 [16]): 48.17%; Activity (K562 [17]): inactive; Activity (K562 [18]): 94.55%; Activity (K562 [19]): 3.78%; Activity (K562 [20]): 43.62%; IC50 (K562 [21]): 5.64 µM; Activity (K562 [22]): 92.65%; Activity (K562 [23]): Active |
| O=C1C=C[C@]2(C[C@H](OC(=O)/C=C/c3ccccc3)[C@H](c3ccccc3)O2)O1 | 3.41 µM | 1.67% | 31.69% | 1.97% | 81.79% | Active | 14.5 µM | 35.21% | 9.68 µM | 5.34 µM | 29.57% | 15.25% | 2.09% | 5.23 µM | 4.73% | > 100 µM | 5.63 µM | 1.02 µM | 5.69% | 12.17% | Activity (K562 [6]): inactive; Activity (K562 [14]): 38.09%; Activity (K562 [15]): 67.26%; Activity (K562 [16]): 21.01%; Activity (K562 [17]): inactive; Activity (K562 [18]): 15.4%; Activity (K562 [19]): 53.67%; Activity (K562 [20]): 17.87%; IC50 (K562 [21]): 4.62 µM; Activity (K562 [22]): 12.29%; Activity (K562 [23]): Active |
| O=C1C=C[C@@]2(C[C@H](OC(=O)/C=C/c3ccc(F)cc3)[C@@H](c3ccccc3)O2)O1 | 4.48 µM | 0.52% | 30.81% | 3.58% | 4.02% | Active | 2.21 µM | 22.5% | 55.4 µM | 21.5 µM | 19.95% | 1.38% | 0.54% | > 100 µM | 2.31% | > 100 µM | 22.2 µM | 25.5 µM | 2.61% | 1.33% | Activity (K562 [14]): 33.71%; Activity (K562 [15]): 6.46%; Activity (K562 [16]): 41.18%; Activity (K562 [18]): 91.63%; Activity (K562 [19]): 6.24%; Activity (K562 [20]): 36.51%; IC50 (K562 [21]): 1.05 µM; Activity (K562 [22]): 88.51%; Activity (K562 [23]): Active |
| O=C1C=C[C@]2(C[C@H](OC(=O)/C=C/c3ccc(F)cc3)[C@@H](c3ccccc3)O2)O1 | 24.1 µM | 0.78% | 26.82% | 3.28% | 8.05% | inactive | 6.12 µM | 29.4% | 34.1 µM | 9.65 µM | 27.34% | 1.85% | 0.83% | > 100 µM | 1.87% | > 100 µM | 15.6 µM | > 100 µM | 2.02% | 1.73% | Activity (K562 [14]): 28.31%; Activity (K562 [15]): 9.86%; Activity (K562 [16]): 40.27%; Activity (K562 [18]): 87.45%; Activity (K562 [19]): 9.21%; Activity (K562 [20]): 37.36%; IC50 (K562 [21]): 8.45 µM; Activity (K562 [22]): 81.7%; Activity (K562 [23]): Active |
| O=C1C=C[C@]2(C[C@H](OC(=O)/C=C/c3ccc(F)cc3)[C@H](c3ccccc3)O2)O1 | 12 µM | 0.23% | 31.52% | 3.78% | 85.69% | Active | 12 µM | 24.82% | 17.3 µM | 15.6 µM | 29.05% | 2.62% | 0.36% | 1.02 µM | 4.05% | > 100 µM | 15.4 µM | 1.21 µM | 14.87% | 1.7% | Activity (K562 [14]): 37.11%; Activity (K562 [15]): 83.24%; Activity (K562 [16]): 23.2%; Activity (K562 [18]): 13.78%; Activity (K562 [19]): 60.46%; Activity (K562 [20]): 19.29%; IC50 (K562 [21]): 9.05 µM; Activity (K562 [22]): 2.45%; Activity (K562 [23]): Active |
